Results taken from PMC6097893 (Cell chemical biology, 2018).

Experiments:
[1] = test system: ZIKV PF13-251013-18; test: Viral infectivity assay; type: cell-based, Zika virus; conditions: read-out: IC90 against ZIKV PF13-251013-18, Vero cells
[2] = target: DENV2 sE-M196V (Dengue virus type 2, UniProt P14340, M476V); test: Biolayer interferometry, DENV2 sE-M196V; type: binding, dengue virus serotype 2; conditions: versus wildtype sE
[3] = test system: DENV2 NGC E-M196V mutant virus; test: Viral infectivity assay; type: cell-based, dengue virus serotype 2; conditions: versus DENV2 NGC wildtype
Outline: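 DENV2 inoculum in EBSS at MOI 1 pre-incubated with test compound over a concentration series, 45 min at 37 °C. The mixture was added to cell monolayers for 1 h at 37 °C, then washed off with PBS. Inhibitor-free medium was added for 24 h (single cycle). Supernatant yield was titred by plaque assay on BHK-21 cells with CMC overlay, 4.5 days, crystal violet.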

[4] = target: DENV2 sE Q271E (Dengue virus type 2, UniProt P14340, Q551E); test: Biolayer interferometry, DENV2 sE Q271E; type: binding, dengue virus serotype 2; conditions: versus wildtype sE

NC(=O)c1cccc(-c2cc(Nc3ccc(OC(F)(F)F)cc3)ncn2)c1 [GNF-2]
IC90 [1]: 107 µM
Effect of M196V mutation on binding [2]: more significantly affected
Sensitivity of DENV2 E-M196V virus to compound [3]: Reduced sensitivity
Effect of Q271E substitution on binding [4]: affinity comparable to wildtype
